The source made the active and inactive calls. No cut-off for these calls is given here.
Key:
[1] = system: Poliovirus 1; assay: Antiviral activity against Human poliovirus type 1 infected in mouse assessed as viral titer in muscle at 10 mg/kg, ip administered 1 hr post infection once daily for 5 days measured after 7 days by plaque assay; type: functional, organism-based; set-up: dose 10 mg/kg; settings: Muscle tissue
[2] = system: Poliovirus 1; assay: Antiviral activity against Human poliovirus type 1 infected in mouse assessed as protection from virus-induced death at 10 mg/kg, ip administered 1 hr post infection once daily for 5 days measured after 8 days by plaque assay; type: functional, organism-based; set-up: dose 10 mg/kg
In short: (§1)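 Poliovirus receptor transgenic (cPVR) mice, about 10 weeks old, were infected i.p. with 3 × 10^8 PFU wt PV1. They received 200 μg (~10 mg/kg) PPMO in 500 μl sterile PBS i.p., or PBS alone, at 1 h p.i. and then every 24 h ([…]; 6 mice per group). Mice were monitored daily for paralysis and death, and euthanized at near-total paralysis.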

[3] = system: Poliovirus 1; assay: Antiviral activity against Human poliovirus type 1 infected in mouse assessed as protection from virus-induced paralytic symptom at 10 mg/kg, ip administered 1 hr post infection once daily for 5 days measured after 8 days by plaque assay; type: functional, organism-based; set-up: dose 10 mg/kg; in short: as §1
[4] = system: Poliovirus 1; assay: Antiviral activity against Human poliovirus type 1 infected in mouse assessed as viral titer in large intestine at 10 mg/kg, ip administered 1 hr post infection once daily for 5 days measured after 8 days by plaque assay; type: functional, organism-based; set-up: dose 10 mg/kg
[5] = system: Poliovirus 1; assay: Antiviral activity against Human poliovirus type 1 infected in mouse assessed as protection from virus-induced paralytic symptom at 10 mg/kg, ip administered 1 hr post infection once daily for 5 days measured after 7 days by plaque assay; type: functional, organism-based; set-up: dose 10 mg/kg; in short: as §1
[6] = system: HeLa; assay: Cytotoxicity against human HeLa cell after 21 hrs by MTS assay; type: functional, cell-based
In short: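 Uninfected HeLa cells were exposed to a range of PPMO concentrations for 21 h, then read by MTS assay (4 h, absorbance 492 nm) against water-mock cells set to 100%. CC50 was taken from the concentration–viability curve, and triplicate samples were averaged.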

[7] = system: Poliovirus 1; assay: Antiviral activity against Human poliovirus type 1 infected in mouse assessed as viral titer in spinal cord at 10 mg/kg, ip administered 1 hr post infection once daily for 5 days measured after 8 days by plaque assay; type: functional, organism-based; set-up: dose 10 mg/kg
[8] = system: HeLa; assay: Cytotoxicity against human HeLa cells 10 uM after 24 hrs by MTS assay; type: cell-based
In short: (§2)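 HeLa cells at ~80% confluence, uninfected, exposed to 1–100 μM PPMO or water (mock) in serum-free DMEM-F-12 (1:1) for 24 h. MTS reagent was added for 4 h and absorbance read at 492 nm. Viability was expressed as percent of water-treated cells (set to 100%), averaged over 12 wells.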

[9] = system: Poliovirus 1; assay: Antiviral activity against Human poliovirus type 1 infected in Human HeLa cell assessed as inhibition of translation at 10 uM by luciferase reporter gene assay; type: functional, organism-based
In short: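 HeLa cells were pretreated 4 h with 10 μM PPMO, then electroporated with 20 μg noncapped PV1-Luc replicon RNA (IRES-driven). They were kept in medium with 10 μM PPMO, with or without 2 mM guanidine HCl, at 37°C in 5% CO2. Luciferase in cell lysates was read at 1-h intervals after transfection. Two experiments were averaged.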

[10] = system: Poliovirus 1; assay: Antiviral activity against Human poliovirus type 1 infected in mouse assessed as viral titer in brain at 10 mg/kg, ip administered 1 hr post infection once daily for 5 days measured after 7 days by plaque assay; type: functional, organism-based; set-up: dose 10 mg/kg
[11] = system: Poliovirus 1; assay: Antiviral activity against Human poliovirus type 1 infected in mouse assessed as viral titer in spinal cord at 10 mg/kg, ip administered 1 hr post infection once daily for 5 days measured after 7 days by plaque assay; type: functional, organism-based; set-up: dose 10 mg/kg
[12] = system: HeLa; assay: Cytotoxicity against human HeLa cells at 10 uM by MTS assay; type: cell-based; in short: as §2
[13] = system: Poliovirus 1; assay: Antiviral activity against Human poliovirus type 1 infected in mouse assessed as viral titer in muscle at 10 mg/kg, ip administered 1 hr post infection once daily for 5 days measured after 10 days by plaque assay; type: functional, organism-based; set-up: dose 10 mg/kg; settings: Muscle tissue
[14] = system: Poliovirus 1; assay: Antiviral activity against Human poliovirus type 1 infected in mouse assessed as viral titer in brain at 10 mg/kg, ip administered 1 hr post infection once daily for 5 days measured after 10 days by plaque assay; type: functional, organism-based; set-up: dose 10 mg/kg
[15] = system: Vero; assay: Cytotoxicity against African green monkey Vero cells at 10 uM after 24 hrs by MTS assay; type: cell-based; settings: chlorocebus sabaeus
[16] = system: Poliovirus 1; assay: Antiviral activity against Human poliovirus type 1 infected in mouse assessed as protection from virus-induced death at 10 mg/kg, ip administered 1 hr post infection once daily for 5 days measured after 7 days by plaque assay; type: functional, organism-based; set-up: dose 10 mg/kg; in short: as §1
[17] = system: SK-N-MC; assay: Cytotoxicity against human SK-N-MC cell at 10 uM after 24 hrs by MTS assay; type: cell-based
[18] = system: Poliovirus 1; assay: Antiviral activity against Human poliovirus type 1 infected in mouse assessed as protection from virus-induced paralytic symptom at 10 mg/kg, ip administered 1 hr post infection once daily for 5 days measured after 10 days by plaque assay; type: functional, organism-based; set-up: dose 10 mg/kg; in short: as §1
[19] = system: Poliovirus 1; assay: Antiviral activity against Human poliovirus type 1 infected in mouse assessed as viral titer in large intestine at 10 mg/kg, ip administered 1 hr post infection once daily for 5 days measured after 10 days by plaque assay; type: functional, organism-based; set-up: dose 10 mg/kg
[20] = system: Poliovirus 1; assay: Antiviral activity against Human poliovirus type 1 infected in Human HeLa cell after 21 hrs post infection by plaque assay; type: functional, organism-based; settings: Enterovirus C
In short: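 HeLa cells infected with cDNA-derived PV1 (MOI 0.1), then treated after infection with 2 to 100 μM PPMO. Supernatant virus was titrated by plaque assay on HeLa monolayers 21 h later: 1% agar overlay, 36 h at 37°C, formaldehyde fixation, crystal violet staining and plaque count. IC50 was taken from triplicate samples.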

[21] = system: Poliovirus 1; assay: Antiviral activity against Human poliovirus type 1 infected in Human HeLa cell assessed as inhibition of translation at 10 ug/ml by luciferase reporter gene assay; type: functional, organism-based
In short: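 In-cell translation control: HeLa cells electroporated with 20 μg PV1-Luc replicon RNA were placed in medium with 10 μg/ml puromycin at 37°C in 5% CO2. Luciferase in lysates was read by luminometer at hourly time points after transfection. Two experiments were averaged.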

[22] = system: Poliovirus 1; assay: Antiviral activity against Human poliovirus type 1 infected in mouse assessed as viral titer in small intestine at 10 mg/kg, ip administered 1 hr post infection once daily for 5 days measured after 10 days by plaque assay; type: functional, organism-based; set-up: dose 10 mg/kg
[23] = system: Poliovirus 1; assay: Antiviral activity against Human poliovirus type 1 infected in mouse assessed as viral titer in small intestine at 10 mg/kg, ip administered 1 hr post infection once daily for 5 days measured after 7 days by plaque assay; type: functional, organism-based; set-up: dose 10 mg/kg
[24] = system: Poliovirus 1; assay: Antiviral activity against Human poliovirus type 1 infected in mouse assessed as viral titer in brain 10 mg/kg, ip administered 1 hr post infection once daily for 5 days measured after 8 days by plaque assay; type: functional, organism-based; set-up: dose 10 mg/kg
[25] = system: Poliovirus 1; assay: Antiviral activity against Human poliovirus type 1 infected in mouse assessed as viral titer in spleen at 10 mg/kg, ip administered 1 hr post infection once daily for 5 days measured after 7 days by plaque assay; type: functional, organism-based; set-up: dose 10 mg/kg
[26] = system: Poliovirus 1; assay: Antiviral activity against Human poliovirus type 1 infected in mouse assessed as viral titer in spleen at 10 mg/kg, ip administered 1 hr post infection once daily for 5 days measured after 8 days by plaque assay; type: functional, organism-based; set-up: dose 10 mg/kg
[27] = system: Poliovirus 1; assay: Antiviral activity against Human poliovirus type 1 infected in mouse assessed as viral titer in large intestine at 10 mg/kg, ip administered 1 hr post infection once daily for 5 days measured after 7 days by plaque assay; type: functional, organism-based; set-up: dose 10 mg/kg
[28] = system: Poliovirus 1; assay: Antiviral activity against Human poliovirus type 1 infected in mouse assessed as protection from virus-induced death at 10 mg/kg, ip administered 1 hr post infection once daily for 5 days measured after 10 days by plaque assay; type: functional, organism-based; set-up: dose 10 mg/kg; in short: as §1
[29] = system: Poliovirus 1; assay: Antiviral activity against Human poliovirus type 1 infected in mouse assessed as viral titer in muscle at 10 mg/kg, ip administered 1 hr post infection once daily for 5 days measured after 8 days by plaque assay; type: functional, organism-based; set-up: dose 10 mg/kg; settings: Muscle tissue
[30] = system: Poliovirus 1; assay: Antiviral activity against Human poliovirus type 1 infected in mouse assessed as viral titer in spinal cord at 10 mg/kg, ip administered 1 hr post infection once daily for 5 days measured after 10 days by plaque assay; type: functional, organism-based; set-up: dose 10 mg/kg
[31] = system: Poliovirus 1; assay: Antiviral activity against Human poliovirus type 1 infected in mouse assessed as viral titer in spleen at 10 mg/kg, ip administered 1 hr post infection once daily for 5 days measured after 10 days by plaque assay; type: functional, organism-based; set-up: dose 10 mg/kg
[32] = system: Poliovirus 1; assay: Antiviral activity against Human poliovirus type 1 infected in mouse assessed as viral titer in small intestine at 10 mg/kg, ip administered 1 hr post infection once daily for 5 days measured after 8 days by plaque assay; type: functional, organism-based; set-up: dose 10 mg/kg

SMILES: Cc1cn([C@H]2CN(P(=O)(OC[C@@H]3CN(P(=O)(OC[C@@H]4CNC[C@H](n5cnc6c(=O)[nH]c(N)nc65)O4)N(C)C)C[C@H](n4cnc5c(N)ncnc54)O3)N(C)C)C[C@@H](COP(=O)(N(C)C)N3C[C@@H](COP(=O)(N(C)C)N4C[C@@H](COP(=O)(N(C)C)N5C[C@@H](COP(=O)(N(C)C)N6C[C@@H](COP(=O)(N(C)C)N7C[C@@H](COP(=O)(N(C)C)N8C[C@@H](COP(=O)(N(C)C)N9C[C@@H](COP(=O)(N(C)C)N%10C[C@@H](COP(=O)(N(C)C)N%11C[C@@H](COP(=O)(N(C)C)N%12C[C@@H](COP(=O)(N(C)C)N%13C[C@@H](COP(=O)(N(C)C)N%14C[C@@H](COP(=O)(N(C)C)N%15C[C@@H](COP(=O)(N(C)C)N%16C[C@@H](COP(=O)(N(C)C)N%17C[C@@H](COP(=O)(N(C)C)N%18C[C@@H](COP(=O)(N(C)C)N%19C[C@@H](COP(=O)(N(C)C)N%20C[C@@H](COP(=O)(N(C)C)N%21C[C@@H](COP(=O)(N(C)C)N%22CCN(C(=O)CCNC(=O)CCCCCNC(=O)[C@H](CCCNC(=N)N)NC(=O)CCCCCNC(=O)[C@H](CCCNC(=N)N)NC(=O)[C@H](CCCNC(=N)N)NC(=O)CCCCCNC(=O)[C@H](CCCNC(=N)N)NC(=O)[C@H](CCCNC(=N)N)NC(=O)CCCCCNC(=O)[C@H](CCCNC(=N)N)NC(=O)[C@H](CCCNC(=N)N)NC(=O)CCCCCNC(=O)[C@@H](N)CCCNC(=N)N)CC%22)O[C@@H](n%22cnc%23c(=O)[nH]c(N)nc%23%22)C%21)O[C@@H](n%21cnc%22c(N)ncnc%22%21)C%20)O[C@@H](n%20cnc%21c(N)ncnc%21%20)C%19)O[C@@H](n%19cnc%20c(N)ncnc%20%19)C%18)O[C@@H](n%18ccc(N)nc%18=O)C%17)O[C@@H](n%17cnc%18c(N)ncnc%18%17)C%16)O[C@@H](n%16ccc(N)nc%16=O)C%15)O[C@@H](n%15cnc%16c(=O)[nH]c(N)nc%16%15)C%14)O[C@@H](n%14cnc%15c(=O)[nH]c(N)nc%15%14)C%13)O[C@@H](n%13cnc%14c(N)ncnc%14%13)C%12)O[C@@H](n%12ccc(N)nc%12=O)C%11)O[C@@H](n%11cnc%12c(N)ncnc%12%11)C%10)O[C@@H](n%10ccc(N)nc%10=O)C9)O[C@@H](n9ccc(N)nc9=O)C8)O[C@@H](n8ccc(N)nc8=O)C7)O[C@@H](n7cnc8c(N)ncnc87)C6)O[C@@H](n6cnc7c(N)ncnc76)C5)O[C@@H](n5cnc6c(N)ncnc65)C4)O[C@@H](n4cnc5c(=O)[nH]c(N)nc54)C3)O2)c(=O)[nH]c1=O (some centres not stated)
- Activity [1]: inactive
- Activity [2]: Active
- Activity [3]: Active
- Activity [4]: inactive
- Activity [5]: Active
- CC50 [6]: 52 µM
- Activity [7]: Active
- Activity [8]: Toxic
- Activity [9]: Active
- Activity [10]: Active
- Activity [11]: Active
- Activity [12]: Non-toxic
- Activity [13]: inactive
- Activity [14]: Active
- Activity [15]: Non-toxic
- Activity [16]: Active
- Activity [17]: Non-toxic
- Activity [18]: Active
- Activity [19]: inactive
- IC50 [20]: 2 µM
- Activity [21]: inactive
- Activity [22]: Active
- Activity [23]: Active
- Activity [24]: Active
- Activity [25]: inactive
- Activity [26]: inactive
- Activity [27]: inactive
- Activity [28]: Active
- Activity [29]: inactive
- Activity [30]: Active
- Activity [31]: inactive
- Activity [32]: Active
